Drawing on ChEMBL document CHEMBL1150422, “Diarylmethyloxime and hydrazone derivatives with 5-indolyl moieties as potent inhibitors of tubulin polymerization” (Bioorg Med Chem, 2008), this text covers IC50 and inhibition for 21 compounds.

For assay [1], the system named is HeLa. Briefly: Cytotoxicity against human HeLa cells after 72 hrs by XTT method. It is filed as functional, cell-based.
Assay [2] has as its system HL-60. As to the kind of experiment: Cytotoxicity against human HL60 cells after 72 hrs by XTT method. The settings on record: HL-60, 72 h. It is filed as functional, cell-based. In short, it runs like this:
(§1)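 Cells were seeded in exponential growth per well: HeLa 1.5 × 10³, HT-29 3 × 10³, A-549 5 × 10³, HL-60 3 × 10³. Adherent lines were left to attach for 24 h at 37 °C in 5% CO₂. Cells were exposed to a range of compound concentrations for 72 h. XTT/PMS reagent was then added for 4 h, and absorbance was read at 490 nm against a 655 nm reference. IC50 is the concentration giving 50% inhibition of proliferation.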
For orientation: Formazan colour is commonly taken as a measure of viable cells.

The species named for assay [3] is Bos taurus. Briefly: Inhibition of calf brain tubulin polymerization at 20 uM after 20 mins. In short, it runs like this: (§2)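 Microtubule protein (1.0 mg/mL) in 0.1 M MES, 1 mM EGTA, 1 mM MgCl₂, 1 mM β-ME, 1.5 mM GTP, pH 6.7 was preincubated with ligand for 30 min at 20 °C, then cooled on ice for 10 min. Assembly was triggered by moving from 4 °C to 37 °C. Inhibition was measured turbidimetrically at 450 nm after 20 min against a no-ligand control.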

The subject of assay [4] is A549. As to the kind of experiment: Cytotoxicity against human A549 cells after 72 hrs by XTT method. The class given is functional, cell-based. Particulars: A549, 72 h.
The subject of assay [5] is HT-29. As to the kind of experiment: Cytotoxicity against human HT29 cells after 72 hrs by XTT method. The class given is functional, cell-based. The settings on record: HT-29, 72 h. In short, it runs like this:
as §1

Assay [6] is described as follows: Inhibition of calf brain tubulin polymerization after 20 mins. Details: species or system Bos taurus. In outline:
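Turbidity at 450 nm was followed using 1.0 mg/mL microtubule protein in 0.1 M MES, 1 mM EGTA, 1 mM MgCl₂, 1 mM β-ME, 1.5 mM GTP, pH 6.7, with a ligand-free control. Samples were preincubated for 30 min at 20 °C, iced for 10 min, and assembly was started by shifting from 4 °C to 37 °C. IC50 was read graphically at 20 min. At least two independent experiments used different protein preparations.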

The species entered for assay [7] is Bos taurus. As to the kind of experiment: Inhibition of calf brain tubulin polymerization at 30 uM after 20 mins. In short, it runs like this:
as §2

Assay [8] is filed under the species Bos taurus. Briefly: Inhibition of calf brain tubulin polymerization at 40 uM after 20 mins. In outline:
as §2

Turning to `CN/N=C(/c1cc(OC)c(OC)c(OC)c1)c1ccc2c(ccn2C)c1`, the IC50 in assay [1], in assay [2], in assay [4] and in assay [5] was more than 1000 nM each time. Also, the inhibition in assay [3] stood at 20%.
For `COc1ccc(/C=C\c2cc(OC)c(OC)c(OC)c2)cc1O` [COMBRETASTATIN A4], the values for the IC50 in assay [6] and in assay [5] were 3000 nM and 2 nM, respectively.
Consider `CCn1ccc2cc(/C(=N\O)c3cc(OC)c(OC)c(OC)c3)ccc21`, for which the IC50 was more than 1000 nM in assay [1]; more than 1000 nM in assay [2]; 5900 nM in assay [6]; more than 10000 nM in assay [4]; more than 1000 nM in assay [5]. The compound further gave an inhibition in assay [3] of 87%.
For the compound `COc1cc(/C(=N/N)c2ccc3c(ccn3C)c2)cc(OC)c1OC`, the IC50 in assay [2] is more than 10000 nM. This compound also showed an inhibition in assay [7] of 35%.
In the case of `COc1ccc(C(=O)c2cc(OC)c(OC)c(OC)c2)cc1O` [PHENSTATIN], the IC50 in assay [1] was 30 nM; in assay [2], 1800 nM; in assay [6], 2500 nM; in assay [4], 300 nM; in assay [5], 30 nM. The compound also gave an inhibition in assay [3] of 97%.
With `COc1cc(C(OC(C)=O)c2ccc3c(ccn3C)c2)cc(OC)c1OC` (stereo unspecified), the IC50 was 6.4 nM in assay [1], 240 nM in assay [2], more than 10000 nM in assay [4] and 260 nM in assay [5]. The inhibition in assay [3] stood at 41%.
As to `COc1cc(/C(=N/O)c2ccc3c(ccn3C)c2)cc(OC)c1OC`, the IC50 in assay [1] is 360 nM; in assay [2] it was 110 nM; in assay [6], 1800 nM; in assay [4], more than 10000 nM; in assay [5], 330 nM. Besides, in assay [7], the inhibition stood at 82%.
`COc1cc(/C(=N\O)c2ccc3c(ccn3C)c2)cc(OC)c1OC` showed an inhibition in assay [3] of 23%.
`CCn1ccc2cc(C(=O)c3cc(OC)c(OC)c(OC)c3)ccc21`: the IC50 in assay [1] stood at 16 nM; in assay [2] it was 34 nM; in assay [6] it was 5700 nM; in assay [4] it was 140 nM. In assay [3], this compound registered an inhibition of 95%.
Regarding `CCn1ccc2cc(/C(=N/OC(C)=O)c3cc(OC)c(OC)c(OC)c3)ccc21`, the IC50 in assay [1] was more than 10000 nM; in assay [2] it was more than 1000 nM; in assay [4] it was more than 10000 nM; in assay [5], more than 10000 nM. Further, the inhibition in assay [3] turned out to be 54%.
`COc1cc(/C(=N\OC(C)=O)c2ccc3c(ccn3C)c2)cc(OC)c1OC` yielded an IC50 in assay [2] of more than 10000 nM. In assay [3], this compound returned an inhibition of 41%.
`CCn1ccc2cc(C(OC(C)=O)c3cc(OC)c(OC)c(OC)c3)ccc21` (stereo unspecified): the IC50 in assay [1] is more than 1000 nM; in assay [2] it was more than 10000 nM; in assay [4], more than 10000 nM; in assay [5] it was more than 1000 nM. For the same compound, the inhibition in assay [3] was 0%.
As for `COc1cc(/C(=N/OC(C)=O)c2ccc3c(ccn3C)c2)cc(OC)c1OC`, the IC50 in assay [2] is more than 10000 nM. The compound also had an inhibition in assay [3] of 38%.
Take `CCn1ccc2cc(/C(=N\N)c3cc(OC)c(OC)c(OC)c3)ccc21`: the IC50 in assay [1] was more than 1000 nM; in assay [2] it was more than 1000 nM; in assay [4], more than 10000 nM; in assay [5], more than 1000 nM. The compound also showed an inhibition in assay [7] of 7%.
On to `COc1cc(/C(=N\OC(=O)OC(C)(C)C)c2ccc3c(ccn3C)c2)cc(OC)c1OC`, for which the IC50 in assay [1], in assay [2], in assay [4] and in assay [5] was more than 1000 nM throughout. Besides, in assay [3], the inhibition worked out at 17%.
On to `COc1cc(C(=O)c2ccc3c(ccn3C)c2)cc(OC)c1OC`, for which the IC50 was 34 nM in assay [1], 7900 nM in assay [6] and 120 nM in assay [4]. In assay [8], this compound yielded an inhibition of 98%.
Turning to `CCn1ccc2cc(C(O)c3cc(OC)c(OC)c(OC)c3)ccc21` (stereo unspecified), the half-inhibitory concentration (IC50) in assay [1] is more than 1000 nM; in assay [2], more than 10000 nM; in assay [4], more than 10000 nM; in assay [5] it was more than 1000 nM. The inhibition in assay [3] amounted to 42%.
Take `COc1cc(/C(=N/NC(C)=O)c2ccc3c(ccn3C)c2)cc(OC)c1OC`: the IC50 was 2300 nM in assay [1], more than 1000 nM in assay [2] and more than 10000 nM in assay [4]. The compound further displayed an inhibition in assay [7] of 14%.
For `COc1cc(C(O)c2ccc3c(ccn3C)c2)cc(OC)c1OC` (stereo unspecified), the IC50 in assay [1] was more than 1000 nM; in assay [2], more than 10000 nM; in assay [6], 18000 nM; in assay [4], more than 10000 nM; in assay [5] it was more than 1000 nM. Also, the inhibition in assay [3] was 86%.
`CCn1ccc2cc(/C(=N\OC(C)=O)c3cc(OC)c(OC)c(OC)c3)ccc21`: the IC50 is more than 1000 nM in assay [1], more than 1000 nM in assay [2], more than 10000 nM in assay [4] and more than 1000 nM in assay [5]. The same compound gave an inhibition in assay [3] of 26%.
Turning to `COc1cc(/C(=N/OC(=O)OC(C)(C)C)c2ccc3c(ccn3C)c2)cc(OC)c1OC`, the IC50 in assay [1] is more than 1000 nM; in assay [2], more than 1000 nM; in assay [4], more than 10000 nM; in assay [5] it was more than 1000 nM. The same compound had an inhibition in assay [3] of 10%.

For orientation: IC50 means the midpoint of a concentration-inhibition curve. Lower therefore signals higher potency. What is called inhibition is the change of the read-out against control, counted positive when it falls. A low value points to a response near the control.
